Data set [1] relates to Human immunodeficiency virus 1. The experiment in a line: Ratio of EC50 for raltegravir-resistant HIV-1 harboring integrase Y143R mutant infected in human HOS cells to EC50 for HIV-1 harboring integrase wild type integrase infected in human HOS cells. The format is functional.
Data set [2] in a line: Retention time of the compound by HPLC analysis. It is filed as physicochemical. A digest of the protocol:
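Preparative HPLC run as a linear gradient of solvent B over 30 min, starting at 30% B and ending at 70% or 80% B depending on the compound. Retention time was taken at elution.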

For data set [3], the target named is T1, Human immunodeficiency virus type 1 integrase (Human immunodeficiency virus 1, UniProt Q7ZJM1). In words: Inhibition of strand transfer activity of HIV-1 integrase using [gamma-32P]-labeled DNA as substrate. An outline of the steps: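 Gel-based assay with radiolabelled oligonucleotide substrate and Mg2+ cofactor, measuring strand transfer by recombinant HIV-1 integrase. IC50 determined.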

For the next data set, the system named is HOS. The experiment in a line: Cytotoxicity against human HOS cells assessed as ATP level by luciferase reporter assay. It is filed as cell-based. An outline of the steps:
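HOS cells were exposed to compound and viability was read as ATP level by luciferase reporter. […] SI is CC50 divided by WT-vector EC50.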
For orientation: In a reporter assay the amount or activity of a reporter protein is the signal.

The nature of data set [4]: Selectivity index, ratio of CC50 for human HOS cells to EC50 for HIV-1 harboring wild type integrase infected in human HOS cells. The format is toxicity, cell-based. As to conditions: read-out: Ratio CC50/EC50. An outline of the steps: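 HOS cells were exposed to compound and viability was read as ATP level by luciferase reporter. SI is CC50 divided by WT-vector EC50.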

Data set [5] addresses T1, Human immunodeficiency virus type 1 integrase.
In data set [6] the test system is Human immunodeficiency virus 1. In words: Antiviral activity against HIV-1 harboring wild type integrase infected in human HOS cells pretreated with compound for 3 hrs by single-round HIV-1 infectivity assay. The format is functional, organism-based. As to conditions: Human immunodeficiency virus 1, HOS.
Data set [7] has as its system Human immunodeficiency virus 1. The experiment in a line: Antiviral activity against raltegravir-resistant HIV-1 harboring integrase Y143R mutant infected in human HOS cells pretreated with compound for 3 hrs by single-round HIV-1 infectivity assay. It is filed as functional, organism-based. As to conditions: Human immunodeficiency virus 1, HOS.
The test system of data set [8] is Human immunodeficiency virus 1. The experiment in a line: Antiviral activity against raltegravir-resistant HIV-1 harboring integrase N155H mutant infected in human HOS cells pretreated with compound for 3 hrs by single-round HIV-1 infectivity assay. The format is functional, organism-based. As to conditions: Human immunodeficiency virus 1, HOS.
Data set [9] concerns Human immunodeficiency virus 1. The experiment in a line: Antiviral activity against raltegravir-resistant HIV-1 harboring integrase G140S/Q148H double mutant infected in human HOS cells pretreated with compound for 3 hrs by single-round HIV-1 infectivity assay. It is filed as functional, organism-based. As to conditions: Human immunodeficiency virus 1, HOS.
Data set [10] has as its system Human immunodeficiency virus 1. In words: Ratio of EC50 for raltegravir-resistant HIV-1 harboring integrase G140S/Q148H double mutant infected in human HOS cells to EC50 for HIV-1 harboring integrase wild type integrase infected in human HOS cells. It is filed as functional.
In data set [11] the test system is Human immunodeficiency virus 1. In words: Ratio of EC50 for raltegravir-resistant HIV-1 harboring integrase N155H mutant infected in human HOS cells to EC50 for HIV-1 harboring integrase wild type integrase infected in human HOS cells. The format is functional.

T1 sequence (Q7ZJM1 whole entry): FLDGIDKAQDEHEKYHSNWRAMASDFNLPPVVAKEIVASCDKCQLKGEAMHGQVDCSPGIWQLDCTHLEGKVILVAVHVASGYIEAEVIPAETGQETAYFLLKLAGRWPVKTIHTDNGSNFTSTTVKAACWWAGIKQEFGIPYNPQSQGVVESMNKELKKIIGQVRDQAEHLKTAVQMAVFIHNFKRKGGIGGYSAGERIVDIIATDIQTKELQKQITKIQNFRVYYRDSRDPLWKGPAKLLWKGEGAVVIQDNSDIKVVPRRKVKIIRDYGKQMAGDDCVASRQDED

For the molecule `Nc1ccc(-c2ccc(Nc3c(C(=O)NCc4ccc(F)cc4F)c(=O)n(O)c4ncccc34)cc2)cc1`, the “Ratio EC50” value in data set [1] came out at 16. Further, the Retention_time in data set [2] turned out to be 15.6 min. Moreover, the figures for the IC50 in data set [3] and in [5] were 130 nM and 80000 nM, respectively. For the same molecule, the CC50 in the data set with HOS is > 250000 nM. Also, the selectivity ratio in [4] is > 39700. Moreover, the EC50 in data set [6] was 6.3 nM.

Take `O=C(NCc1ccc(F)cc1F)c1c(NC2CCCCCC2)c2cccnc2n(O)c1=O`: the “Ratio EC50” value in data set [1] is 0.55; in [10], 3; in [11], 1. The EC50 was 6.6 nM in data set [7], 14 nM in data set [8], 35 nM in data set [9] and 12 nM in data set [6]. This molecule also gave a Retention_time in [2] of 25.8 min. In addition, the IC50 came out at 460 nM in [3] and 13000 nM in [5]. In the data set on HOS, the CC50 was determined as 68000 nM. Further, the selectivity ratio in data set [4] was determined as 5670.

For the molecule `COC(=O)[C@@H](C)Nc1c(C(=O)NCc2ccc(F)cc2F)c(=O)n(O)c2ncccc12`, the values for the EC50 in [7], in data set [9] and in data set [6] were 8.1 nM, 89 nM and 11.3 nM, respectively. The molecule also displayed a Retention_time in data set [2] of 26.4 min. Further, the CC50 in the data set with HOS is > 250000 nM.

As to `O=C(NCc1ccc(F)cc1F)c1c(Nc2ccc3c(c2)Cc2ccccc2-3)c2cccnc2n(O)c1=O`, the “Ratio EC50” value in data set [1] turned out to be 3. This molecule also displayed a Retention_time in data set [2] of 21.3 min. The results for the IC50 in data set [3] and in data set [5] were 840 nM and 46000 nM, respectively. In addition, in the data set on HOS, the CC50 is > 250000 nM. The selectivity ratio in data set [4] is > 1460. In [6], the EC50 was found to be 171 nM.

In [2], `CCCCCNc1c(C(=O)NCc2ccc(F)cc2F)c(=O)n(O)c2ncccc12` came in with a Retention_time of 23.7 min. The IC50 in data set [3] was 24 nM; in [5] it was 8200 nM. In the data set on HOS, the cytotoxic concentration (CC50) is 94000 nM. For the same molecule, in [6], the EC50 amounted to 7.4 nM.

`O=C(NCc1ccc(F)cc1F)c1c(NCCc2ccccc2)c2cccnc2n(O)c1=O` yielded a Retention_time in data set [2] of 22 min. In addition, the IC50 was found to be 50 nM in data set [3] and 8000 nM in [5]. The half-maximal cytotoxic concentration (CC50) with HOS was > 250000 nM. The EC50 in data set [6] stood at 14 nM.

In turn, `O=C(NCc1ccc(F)cc1F)c1c(Nc2ccccc2)c2cccnc2n(O)c1=O` had a Retention_time in data set [2] of 20.2 min. Moreover, the IC50 worked out at 18 nM in [3] and 6900 nM in [5]. Besides, the CC50 with HOS was > 250000 nM. The EC50 in [6] amounted to 14 nM.

Consider `CNc1c(C(=O)NCc2ccc(F)cc2F)c(=O)n(O)c2ncccc12`, for which the Retention_time in data set [2] was found to be 26.4 min. In addition, the figures for the IC50 in data set [3] and in data set [5] were 27 nM and 3700 nM, respectively. The CC50 with HOS was > 250000 nM. For the same molecule, the half-maximal effective concentration (EC50) in data set [6] was determined as 3.1 nM.

With `NCCNc1c(C(=O)NCc2ccc(F)cc2F)c(=O)n(O)c2ncccc12`, the Retention_time in data set [2] is on record as 25.9 min. The IC50 came to 39 nM in data set [3] and 4500 nM in data set [5]. Also, the half-maximal cytotoxic concentration (CC50) with HOS was found to be 9600 nM. Further, in data set [6], the EC50 was 35 nM.

As for `COC(=O)[C@H](C)Nc1c(C(=O)NCc2ccc(F)cc2F)c(=O)n(O)c2ncccc12`, the Retention_time in data set [2] is listed as 26.4 min. The EC50 in data set [6] worked out at 4.2 nM.

For the molecule `N#Cc1ccc(-c2ccc(Nc3c(C(=O)NCc4ccc(F)cc4F)c(=O)n(O)c4ncccc34)cc2)cc1`, the “Ratio EC50” value in [1] worked out at 3. Moreover, in data set [2], the Retention_time was 22.3 min. Moreover, the IC50 amounted to 130 nM in data set [3] and 70000 nM in data set [5]. Moreover, in the data set with HOS, the CC50 was > 250000 nM. The selectivity ratio in [4] is > 2030. The EC50 in data set [6] amounted to 123 nM.

Take `CCOC(=O)[C@@H]1CCCN1c1c(C(=O)NCc2ccc(F)cc2F)c(=O)n(O)c2ncccc12`: the “Ratio EC50” value in data set [1] was determined as 3. The EC50 in data set [7] came to 1660 nM; in data set [6] it was 590 nM. Further, in data set [2], the Retention_time turned out to be 12.5 min. Moreover, the IC50 in [3] is 310 nM; in [5] it was 86000 nM. In addition, the CC50 in the data set on HOS was found to be 18000 nM. Also, the selectivity ratio in data set [4] worked out at 31.

In the case of `CN(C)c1c(C(=O)NCc2ccc(F)cc2F)c(=O)n(O)c2ncccc12`, the “Ratio EC50” value in data set [1] came out at 1; in data set [10] it was 25; in data set [11] it was 9. The EC50 amounted to 273 nM in [7], 2300 nM in data set [8], 6800 nM in [9] and 268 nM in data set [6]. For the same molecule, in data set [2], the Retention_time turned out to be 21.6 min. Moreover, the concentration for half-maximal inhibition (IC50) is 87 nM in data set [3] and 21000 nM in [5]. The CC50 with HOS was 13000 nM. Further, the selectivity ratio in data set [4] is 49.

Molecule `COC(=O)[C@@H](CO)Nc1c(C(=O)NCc2ccc(F)cc2F)c(=O)n(O)c2ncccc12` gave a Retention_time in data set [2] of 20.5 min. Moreover, the figures for the IC50 in data set [3] and in data set [5] were 13 nM and 4400 nM, respectively. The EC50 in data set [6] came out at 14.2 nM.

On to `O=C(NCc1ccc(F)cc1F)c1c(NCCCCc2ccccc2)c2cccnc2n(O)c1=O`, for which the figures for the “Ratio EC50” value in data set [1], in data set [10] and in [11] were 0.8, 5 and 2, respectively. The EC50 in [7] came out at 40 nM; in data set [8], 116 nM; in data set [9], 243 nM; in data set [6] it was 50 nM. The same molecule gave a Retention_time in [2] of 26.7 min. Besides, the IC50 in [3] stood at 280 nM; in [5] it was 12000 nM. Further, the 50% cytotoxic concentration (CC50) in the data set with HOS stood at 102000 nM. Moreover, the selectivity ratio in data set [4] came to 2040.

Consider `O=C(NCc1ccc(F)cc1F)c1c(Nc2ccc(-c3ccccc3)cc2)c2cccnc2n(O)c1=O`, for which the “Ratio EC50” value in [1] stood at 1. In [2], this molecule returned a Retention_time of 22.8 min. The values for the IC50 in [3] and in [5] were 340 nM and 52000 nM, respectively. Further, the 50% cytotoxic concentration (CC50) in the data set on HOS is > 250000 nM. Besides, the selectivity ratio in [4] was > 672. For the same molecule, the 50% effective concentration (EC50) in data set [6] came out at 372 nM.

Molecule `COC(=O)[C@@H](Nc1c(C(=O)NCc2ccc(F)cc2F)c(=O)n(O)c2ncccc12)c1ccccc1` displayed a Retention_time in data set [2] of 22.6 min. The CC50 with HOS is > 250000 nM.

Regarding `COC(=O)[C@H](Nc1c(C(=O)NCc2ccc(F)cc2F)c(=O)n(O)c2ncccc12)c1ccccc1`, the EC50 in data set [8] amounted to 22 nM; in data set [6] it was 7.4 nM. In data set [2], the Retention_time turned out to be 26.3 min.

In the case of `O=C(NCc1ccc(F)cc1F)c1c(N2CCOCC2)c2cccnc2n(O)c1=O`, the “Ratio EC50” value in [1] is on record as 1.5; in data set [10] it was 6; in data set [11], 3. The EC50 in data set [7] was found to be 1800 nM; in [8], 3730 nM; in [9], 6920 nM; in data set [6], 1200 nM. Also, the Retention_time in data set [2] was 20.5 min. In addition, the IC50 in data set [3] stood at 79 nM; in data set [5], 77000 nM. Also, the CC50 in the data set with HOS turned out to be 8400 nM. Moreover, the selectivity ratio in data set [4] was found to be 7.

As to `COC(=O)[C@H](CO)Nc1c(C(=O)NCc2ccc(F)cc2F)c(=O)n(O)c2ncccc12`, the Retention_time in data set [2] came to 15.9 min. Moreover, the IC50 worked out at 8.4 nM in data set [3] and 5800 nM in [5]. Further, in the data set on HOS, the CC50 is > 250000 nM. Also, in data set [6], the EC50 is 9.7 nM.

On to `CC(C)Nc1c(C(=O)NCc2ccc(F)cc2F)c(=O)n(O)c2ncccc12`, for which, in [2], the Retention_time amounted to 17 min. Also, the results for the IC50 in data set [3] and in [5] were 16 nM and 1800 nM, respectively. Moreover, the cytotoxic concentration (CC50) in the data set with HOS is > 250000 nM. Also, the half-maximal effective concentration (EC50) in data set [6] was determined as 7.2 nM.

A word on the IC50: it is the concentration at which inhibition is half-maximal. A high value points to weaker potency. One may read the CC50 as the concentration giving 50% cytotoxicity. What is called EC50 is the concentration at which the effect is half-maximal.

For the origin of these results see ChEMBL document CHEMBL3286128 (J Med Chem, 2014).
